Type in all cases: functional, cell-based
A short description of assay [1]: Cytotoxicity against human HONE1 cells after 72 hrs by methylene blue dye assay. The settings on record: HONE1, 72 h. The method, boiled down: (§1)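 Log-phase cells seeded at 5000 cells/mL/well in 24-well plates, exposed to a range of compound concentrations for 72 h. Growth read by methylene blue dye staining. IC50 (50% growth inhibition versus untreated control) read graphically; mean ± standard deviation of three independent replicates. IC50 above 10 µM taken as non-cytotoxic. Etoposide and cisplatin served as positive controls.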

The subject of a further assay is KB. In words: Cytotoxicity against human KB cells after 72 hrs by methylene blue dye assay. The method, boiled down:
as §1

The subject of a further assay is HT-29. The assay is described as follows: Cytotoxicity against human HT-29 cells after 72 hrs by methylene blue dye assay. The settings on record: HT-29, 72 h. The method, boiled down:
as §1

With `CC1=CCC[C@H]2[C@@]1(C)[C@@H](OC(=O)C(=O)C(C)C)[C@H](OC(=O)c1cccnc1)[C@](C)(O)[C@]2(C)/C=C/C1=CC(=O)OC1`, the IC50 in assay [1] is 4 µM; in the assay on KB, 4.2 µM; in the assay with HT-29, 5.5 µM.
The corresponding values for `CC(=O)O[C@H]1[C@H](OC(=O)c2cccnc2)[C@](C)(O)[C@](C)(/C=C/C2=CC(=O)OC2)[C@H]2CCC=C(C)[C@]12C` [6-O-ACETYLSCUTEHENANINE A] are 3.7 µM, 3.2 µM and 5.2 µM.
Consider `COc1cc([C@@H]2c3cc4c(cc3[C@@H](O[C@@H]3O[C@@H]5CO[C@@H](C)O[C@H]5[C@H](O)[C@H]3O)[C@H]3COC(=O)[C@H]23)OCO4)cc(OC)c1O` [ETOPOSIDE], for which the IC50 came to 1.2 µM in assay [1], 1.3 µM in the assay with KB and 2.3 µM in the assay with HT-29.
Regarding `CC1=CCC[C@H]2[C@@]1(C)[C@@H](O)[C@H](OC(=O)c1cccnc1)[C@](C)(O)[C@]2(C)/C=C/C1=CC(=O)OC1` [SCUTEHENANINE A], the IC50 was determined as 3.1 µM in assay [1], 4.5 µM in the assay with KB and 5.8 µM in the assay with HT-29.
Regarding `CC1=CCC[C@H]2[C@@]1(C)[C@@H](OC(=O)c1ccccc1)[C@H](O)[C@]1(C)O[C@@]3(COC(=O)C3)C[C@H](OC(=O)c3cccnc3)[C@]21C` [SCUTEHENANINE B], the half-maximal inhibitory concentration (IC50) in assay [1] was determined as 3.5 µM; in the assay on KB, 4.7 µM; in the assay on HT-29, 5 µM.
Taken in the same sequence, the figures for `C=C1CCC[C@H]2[C@@]1(C)[C@@H](OC(=O)c1ccccc1)[C@H](O)[C@]1(C)O[C@@]3(COC(=O)C3)C[C@H](OC(=O)c3cccnc3)[C@]21C` [SCUTEHENANINE C] were 3.4 µM, 2.9 µM and 5.3 µM.
As to `CC1=CCC[C@H]2[C@@]1(C)[C@@H](OC(=O)c1cccnc1)[C@H](OC(=O)c1ccccc1)[C@](C)(O)[C@]2(C)[C@H]1CC2=C(O1)C(=O)OC2` [SCUTEHENANINE D], the 50% inhibitory concentration (IC50) turned out to be 4.1 µM in assay [1], 2.8 µM in the assay on KB and 6.4 µM with HT-29.
